Rows were chosen to be rich in hits. Some 3.3% of all compounds tested hit in one or more screens of this group.
HTR1A agonist = 5-HT1a (human) receptor agonism | hit rate 0.56% among 65,000 | P08908 | CHO 5-HT1a Ga15 NFAT-bla reporter, FRET ratio; 0% basal, 100% maximal reference agonist | activation, % at 10 µM;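 active = activation above the screen-wide mean activation plus 3 SD, cut at about 19% in these data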;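 note: 0% = DMSO wells and 100% = 5-CT at EC100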
5-HT1A blocker = antagonists of human 5-HT1a serotonin receptor. hit rate 0.68% among 62,000. P08908. CHO 5-HT1a Ga15 NFAT-bla reporter, antagonist mode. AID 612. inhibition, % at 10 µM;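 active = inhibition above the mean of all tested compounds plus 3 SD, cut at about 43% in these data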;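 note: receptor stimulated by 5-CT agonist at 100 nM near EC80; beta-lactamase reporter measured by ratiometric fluorescence of a cleavable substrate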
Jurkat tox 60K = cytotoxicity toward Jurkat cells | Jurkat E6.1 viability, ATP luminescence, 48 h | inhibition, % at 4 µM | hit rate 1.2% among 56,000 | AID 463;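 active = inhibition above the mean inhibition of all tested compounds plus 3 SD, cut at about 28% in these data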
5HT1E ag = activates the human 5-HT1E serotonin receptor | P28566 | CHO 5-HT1E Ga15 NFAT-bla reporter, FRET; 0% DMSO wells, 100% control agonist wells | activation, % at 6 µM | hit rate 0.69% among 65,000;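 active = activation above a set limit, the screen-wide mean activation plus 3 SD, cut at about 8.5% in these data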;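 note: 100% = positive control agonist at 1 µM giving full maximal response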
Target sequence (P28566 whole entry, looked up): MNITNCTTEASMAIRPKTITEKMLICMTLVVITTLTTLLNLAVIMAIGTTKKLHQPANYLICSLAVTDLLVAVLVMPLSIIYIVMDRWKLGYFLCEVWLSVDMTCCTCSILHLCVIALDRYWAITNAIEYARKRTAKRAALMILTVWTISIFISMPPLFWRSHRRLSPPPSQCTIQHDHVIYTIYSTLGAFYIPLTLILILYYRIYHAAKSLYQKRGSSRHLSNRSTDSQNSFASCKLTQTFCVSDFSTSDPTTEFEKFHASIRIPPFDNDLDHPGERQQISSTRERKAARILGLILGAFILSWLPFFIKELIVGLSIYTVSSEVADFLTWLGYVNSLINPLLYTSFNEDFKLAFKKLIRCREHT
HEK293 NFkB inh = lowers PMA/ionomycin-induced NF-kB signal in HEK293 cells; HEK-293 NF-kB luciferase reporter, luminescence; inhibition, % at 3 µM; hit rate 0.21% among 62,000; AID 465;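 active = inhibition above the mean of all tested compounds plus 3 SD, cut at about 40% in these data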;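 note: 0% = stimulated DMSO wells and 100% = 10 µM reference inhibitor 5653914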
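Material: HEK-293 cells with stable firefly luciferase reporter driven by four HIV NF-kB elements / Also added: PMA plus ionomycin mix as NF-kB-activating stimulus / Compound dosing: 3 µM once, 0.30% DMSO / Times: 1 h pretreatment, 16 h stimulation, 37 °C / Signal: luminescence / Evaluation: per-plate % inhibition versus controls / Benchmarks: DMSO and 10 µM reference inhibitor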
HTR1E antagonist = blocks the human 5-HT1E serotonin receptor; P28566; CHO 5-HT1E Ga15 NFAT-bla reporter, FRET, antagonist; inhibition, % at 6 µM; hit rate 0.99% among 65,000;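 active = inhibition above a set limit, the mean inhibition across every tested compound plus 3 SD, cut at about 29% in these data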;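 note: signal is the 460 over 535 nm emission ratio of beta-lactamase substrate; 0% = agonist plus DMSO wells and 100% = wells without agonist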
* hit, by the source's call; x = no result given.

SMILES | HTR1A agonist | 5-HT1A blocker | Jurkat tox 60K | 5HT1E ag | HEK293 NFkB inh | HTR1E antagonist
CC1CCCC(N2C(=O)NC(NC(=O)c3ccco3)(C(F)(F)F)C2=O)C1C (configuration not stated) | -0.2 | -27.2 | 6.1 | -0.7 | 20.7 | -10.1
Cc1cc(C)c(S(=O)(=O)N(C)CC(=O)NC2CCCC2)c(C)c1 | -0.4 | 2.1 | -8.6 | -0.6 | 11.6 | 7.9
COc1cccc(NC(=O)CSc2nnc(-c3cc(C)n(-c4ccccc4)c3C)o2)c1 | -1.6 | 1.4 | 2.8 | -0.3 | 41.3* | 6.3
CCOc1ccc(OCc2cccc(C(=O)N3CCOCC3)c2)cc1 | 0.0 | 1.1 | -0.3 | -0.3 | 50.5* | 0.9
c1ccc(C2=Nn3c(nnc3-c3cc(-c4ccccc4)n[nH]3)SC2)cc1 | -2.2 | -13.9 | 7.3 | 1.9 | -4.1 | 20.1
O=S(=O)(Nc1cccc2ccccc12)N1CCCC1 | 0.0 | 3.4 | 0.5 | -0.1 | 15.3 | -0.7
CCCc1cc(=O)oc2c(C)c3occ(C)c3cc12 | -1.1 | 40.3 | 5.0 | 0.0 | 4.5 | 39.4*
COc1ccc(O)c(-c2cc(-c3cccs3)[nH]n2)c1 | -1.5 | 51.0* | -1.0 | -1.6 | 7.8 | 7.6
COC(=O)C1=C(CSCc2ccco2)NC(=O)NC1c1cc(C)ccc1C (configuration not stated) | 1.5 | 0.7 | 3.3 | -1.2 | 10.2 | -1.2
COc1ccccc1-n1cnc2cc(NCc3ccco3)ccc21 | -0.1 | 28.6 | 57.5* | -1.6 | 25.6 | 33.9*
O=C(Nc1ccccc1NC(=O)c1c(F)c(F)c(F)c(F)c1F)c1c(F)c(F)c(F)c(F)c1F | 2.4 | 27.3 | -2.8 | 1.1 | 14.4 | 29.9*
Cn1c(C(=O)NCCCN2CCN(c3ccccc3F)CC2)cc2c(=O)n(C)c3ccccc3c21 | 16.9 | 72.6* | 3.5 | 18.3* | 14.6 | -16.6
CC(=O)C(C(C)=O)c1c(Cl)c(O)c(O)c2c(C(=O)c3ccccc3)coc12 | -3.0 | 28.7 | 49.3* | -1.0 | 10.1 | 22.6
N#CCCS(=O)(=O)c1nnnn1-c1ccccc1 | 0.5 | 86.7* | 5.4 | -1.4 | 33.5 | 79.4*
Cc1nc2sc3c(c2c2nc(-c4ccco4)nn12)CC(C)(C)OC3 | 0.2 | 1.0 | 7.9 | 0.7 | 21.9 | 3.5
Cc1nnc(Sc2nc3c(c(=O)n(C)c(=O)n3C)n2Cc2ccc(Cl)cc2)s1 | -2.0 | 0.3 | 6.8 | -1.0 | 0.7 | 4.5
CN1CCN(c2c3c(c(C#N)c4nc5ccccc5n24)CCCC3)CC1 | -1.6 | x | x | -0.8 | x | 9.4
N#C/C(=C(/O)COC(=O)Cc1c[nH]c2ccccc12)c1nc2ccccc2[nH]1 | 32.4* | 11.8 | -2.7 | 4.8 | 4.4 | -1.1
Cc1cc(=O)oc(C)c1C(=O)NCCNC(=O)c1c(C)cc(=O)oc1C | -0.9 | x | x | 39.0* | x | -10.9
COC(=O)c1ccc(C(=O)OC)c(NC(=O)c2cc3ccccc3o2)c1 | 2.2 | x | x | 0.5 | x | -6.2
O=C(CCn1nnc2ccccc21)N1CCC(O)(c2cccc(F)c2)CC1 | -1.3 | 3.7 | x | -1.1 | 28.3 | 8.3
CCCCNC1C(CC)C(CCC)C(C#N)(C#N)C1(C#N)C#N (configuration not stated) | -5.5 | 63.0* | 11.9 | -2.0 | 16.9 | 37.5*
Cc1ccccc1C(=O)Nc1ccc(Cl)cn1 | -0.9 | 18.5 | 1.8 | -0.6 | -10.5 | 7.0
CCOC(=O)N1CCN(C(=O)c2ccc(NC(=O)c3ccc(C)cc3)cc2)CC1 | 1.0 | 10.2 | -2.0 | 1.6 | 10.6 | 13.5
COc1ccc(CCCc2nnc(SCC(=O)Nc3nc(C)cs3)n2C)cc1C | -0.4 | -5.4 | -1.0 | 0.8 | 7.2 | -5.0
SMILES | HTR1A agonist | 5-HT1A blocker | Jurkat tox 60K | 5HT1E ag | HEK293 NFkB inh | HTR1E antagonist
Brc1ccc(C2=Nn3c(nnc3-c3ccncc3)SC2)cc1 | -3.8 | 10.7 | -0.7 | -0.5 | 34.0 | 1.2
Cc1ccc(NC(=O)CSc2n[nH]c(-c3ccncc3)n2)cc1 | 1.7 | -17.4 | 2.8 | 0.2 | 17.1 | -3.5
Cn1nc(CC(=O)Nc2ccc(N3CCN(C(=O)OC(C)(C)C)CC3)cc2)c2ccccc2c1=O | 0.5 | 8.3 | 99.0* | -0.1 | 44.9* | 2.9
OCCCc1nc2n(n1)C(c1cccs1)C=C(c1ccccc1)N2 (configuration not stated) | 1.9 | 7.4 | 1.4 | 1.8 | 4.3 | 16.6
CCCNC(=O)c1c(N)n(-c2cc(OC)cc(OC)c2)c2nc3ccccc3nc12 | 30.5* | -45.1 | -1.5 | 12.1* | 15.0 | -14.5
CCC(C)C(NS(=O)(=O)c1ccc(C)cc1)C(=O)NCCN1CCOCC1 (configuration not stated) | -3.9 | 5.6 | -8.7 | -1.1 | -2.3 | 1.0
Cn1c(C(=O)NCCCN2CCOCC2)cc2c(=O)n(C)c3ccccc3c21 | -2.5 | -7.6 | -4.3 | 0.9 | 9.9 | 3.2
O=C(Nn1nnnc1Nc1ccccc1)C12CC3CC(CC(C3)C1)C2 | -2.1 | -0.5 | x | 0.2 | 10.7 | 7.0
O=c1[nH]cnc2cc(Cl)ccc12 | 50.3* | 5.2 | -4.1 | -1.5 | 15.5 | 1.1
COc1ccccc1C(=O)N1CCN(Cc2ccc3c(c2)OCO3)CC1 | -2.1 | x | x | 8.8* | x | 2.4
COc1ccc(-c2cc(C(F)F)nc(-n3nc(C)cc3C)n2)cc1 | 83.0* | -12.0 | 12.0 | 0.3 | 5.1 | -2.2
COc1ccccc1NC(=O)Cc1nn(C)c(=O)c2ccccc12 | -2.3 | -9.8 | 57.6* | -0.4 | 27.6 | 3.1
O=C(c1ccc(N2C(=O)CCC2=O)cc1)N1CCN(c2ccccc2)CC1 | -1.8 | -3.0 | 1.7 | 0.2 | 4.2 | -7.0
CCCn1c(=NC(=O)c2ccco2)c(C(=O)OCC)cc2c(=O)n3ccccc3nc21 | 6.8 | 21.7 | 13.3 | 2.7 | 14.6 | 2.3
O=C(NCCCN1CCCC1=O)c1cccc(N2CCCC2=O)c1 | -1.5 | 2.9 | -1.4 | -1.0 | 14.1 | 8.7
O=C(CCN1C(=O)COc2ccccc21)NCCN1CCN(c2cccc(Cl)c2)CC1 | 2.5 | 32.9 | 4.6 | 9.6* | 4.0 | 7.1
COc1ccc(Cn2c(CCCO)nc3ccccc32)cc1OC | -0.6 | x | x | 0.3 | x | -6.3
Cc1ccc(-n2c(SCC(=O)N3CCOCC3)nnc2-c2cccnc2)cc1 | 1.6 | 1.7 | -3.1 | -0.2 | -2.4 | 4.0
CCOC(=O)N1CCC(Nc2c(NCCN3CCN(Cc4ccccc4)CC3)c(=O)c2=O)CC1 | 0.3 | 0.2 | 2.7 | 0.2 | -2.6 | 7.3
Cc1nc(N2CCN(Cc3nc4ccccc4[nH]3)CC2)c2oc3ccccc3c2n1 | 3.2 | 10.9 | x | 27.8* | -0.5 | 31.5*
Cc1cc(-n2c(C)cc(C(=O)CSc3ncnc4ccccc34)c2C)no1 | 2.5 | 15.7 | x | 1.1 | 40.5* | -1.5
CSc1nnc2c3ccccc3n(CCc3ccccc3)c2n1 | -0.8 | 16.7 | 37.0* | 0.1 | 58.4* | 16.1
C=CCn1c(=N)c(C(=O)NCCCOC)cc2c(=O)n3ccccc3nc21 | 20.3* | -18.5 | 1.5 | 5.6 | 1.5 | -3.1

Compound activity from PubChem.
